Measurements from article PMC2897705 (Biochemistry, 2010).

Legend:
Assay type in all cases: biochemical
[1] = biological target: T1, LRRK2 (Mus musculus, UniProt Q5S006); test: Radiometric TLC assay of LRRK2-catalyzed GTP hydrolysis; settings: for Ki: read-out: apparent dissociation constant Ki,app
Outline: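 LRRK2 purified from BAC-transgenic mouse brain (30 nM) starts GTP hydrolysis with GTP plus [α-33P]-GTP. Runs are in triplicate, 20 min at room temperature, stopped with 20 mM EDTA. [α-33P]-GDP is resolved on PEI-cellulose TLC (0.5 M KH2PO4, pH 3.4) and counted by scintillation. Initial velocities versus [GTP] are fitted to Michaelis–Menten.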

[2] = biological target: T1, LRRK2; test: TR-FRET assay of LRRK2-catalyzed PLK-peptide phosphorylation
Outline: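 Mouse-brain-derived LRRK2 (4 nM) phosphorylates PLK-peptide (RRRSLLE) with varied ATP. Runs are in duplicate, 4 h at room temperature, stopped with 10 mM EDTA, then 2 h with 2 nM Eu-anti-phospho-PLK before the TR-FRET read. For inhibitor studies, ATP is varied at 100 nM PLK-peptide with test compound 0–16.7 µM. Initial velocities are fitted by nonlinear least squares.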

[3] = biological target: T1, LRRK2; test: Radiometric assay of LRRK2-catalyzed LRRKtide phosphorylation; settings: for effect of nucleotide on kinase activity: LRRKtide phosphorylation, data not shown
[4] = 200 µM GTP, 0.5 mM ADP, 0.5 mM ATP or 1 µM PLK

T1 sequence (Q5S006 whole entry): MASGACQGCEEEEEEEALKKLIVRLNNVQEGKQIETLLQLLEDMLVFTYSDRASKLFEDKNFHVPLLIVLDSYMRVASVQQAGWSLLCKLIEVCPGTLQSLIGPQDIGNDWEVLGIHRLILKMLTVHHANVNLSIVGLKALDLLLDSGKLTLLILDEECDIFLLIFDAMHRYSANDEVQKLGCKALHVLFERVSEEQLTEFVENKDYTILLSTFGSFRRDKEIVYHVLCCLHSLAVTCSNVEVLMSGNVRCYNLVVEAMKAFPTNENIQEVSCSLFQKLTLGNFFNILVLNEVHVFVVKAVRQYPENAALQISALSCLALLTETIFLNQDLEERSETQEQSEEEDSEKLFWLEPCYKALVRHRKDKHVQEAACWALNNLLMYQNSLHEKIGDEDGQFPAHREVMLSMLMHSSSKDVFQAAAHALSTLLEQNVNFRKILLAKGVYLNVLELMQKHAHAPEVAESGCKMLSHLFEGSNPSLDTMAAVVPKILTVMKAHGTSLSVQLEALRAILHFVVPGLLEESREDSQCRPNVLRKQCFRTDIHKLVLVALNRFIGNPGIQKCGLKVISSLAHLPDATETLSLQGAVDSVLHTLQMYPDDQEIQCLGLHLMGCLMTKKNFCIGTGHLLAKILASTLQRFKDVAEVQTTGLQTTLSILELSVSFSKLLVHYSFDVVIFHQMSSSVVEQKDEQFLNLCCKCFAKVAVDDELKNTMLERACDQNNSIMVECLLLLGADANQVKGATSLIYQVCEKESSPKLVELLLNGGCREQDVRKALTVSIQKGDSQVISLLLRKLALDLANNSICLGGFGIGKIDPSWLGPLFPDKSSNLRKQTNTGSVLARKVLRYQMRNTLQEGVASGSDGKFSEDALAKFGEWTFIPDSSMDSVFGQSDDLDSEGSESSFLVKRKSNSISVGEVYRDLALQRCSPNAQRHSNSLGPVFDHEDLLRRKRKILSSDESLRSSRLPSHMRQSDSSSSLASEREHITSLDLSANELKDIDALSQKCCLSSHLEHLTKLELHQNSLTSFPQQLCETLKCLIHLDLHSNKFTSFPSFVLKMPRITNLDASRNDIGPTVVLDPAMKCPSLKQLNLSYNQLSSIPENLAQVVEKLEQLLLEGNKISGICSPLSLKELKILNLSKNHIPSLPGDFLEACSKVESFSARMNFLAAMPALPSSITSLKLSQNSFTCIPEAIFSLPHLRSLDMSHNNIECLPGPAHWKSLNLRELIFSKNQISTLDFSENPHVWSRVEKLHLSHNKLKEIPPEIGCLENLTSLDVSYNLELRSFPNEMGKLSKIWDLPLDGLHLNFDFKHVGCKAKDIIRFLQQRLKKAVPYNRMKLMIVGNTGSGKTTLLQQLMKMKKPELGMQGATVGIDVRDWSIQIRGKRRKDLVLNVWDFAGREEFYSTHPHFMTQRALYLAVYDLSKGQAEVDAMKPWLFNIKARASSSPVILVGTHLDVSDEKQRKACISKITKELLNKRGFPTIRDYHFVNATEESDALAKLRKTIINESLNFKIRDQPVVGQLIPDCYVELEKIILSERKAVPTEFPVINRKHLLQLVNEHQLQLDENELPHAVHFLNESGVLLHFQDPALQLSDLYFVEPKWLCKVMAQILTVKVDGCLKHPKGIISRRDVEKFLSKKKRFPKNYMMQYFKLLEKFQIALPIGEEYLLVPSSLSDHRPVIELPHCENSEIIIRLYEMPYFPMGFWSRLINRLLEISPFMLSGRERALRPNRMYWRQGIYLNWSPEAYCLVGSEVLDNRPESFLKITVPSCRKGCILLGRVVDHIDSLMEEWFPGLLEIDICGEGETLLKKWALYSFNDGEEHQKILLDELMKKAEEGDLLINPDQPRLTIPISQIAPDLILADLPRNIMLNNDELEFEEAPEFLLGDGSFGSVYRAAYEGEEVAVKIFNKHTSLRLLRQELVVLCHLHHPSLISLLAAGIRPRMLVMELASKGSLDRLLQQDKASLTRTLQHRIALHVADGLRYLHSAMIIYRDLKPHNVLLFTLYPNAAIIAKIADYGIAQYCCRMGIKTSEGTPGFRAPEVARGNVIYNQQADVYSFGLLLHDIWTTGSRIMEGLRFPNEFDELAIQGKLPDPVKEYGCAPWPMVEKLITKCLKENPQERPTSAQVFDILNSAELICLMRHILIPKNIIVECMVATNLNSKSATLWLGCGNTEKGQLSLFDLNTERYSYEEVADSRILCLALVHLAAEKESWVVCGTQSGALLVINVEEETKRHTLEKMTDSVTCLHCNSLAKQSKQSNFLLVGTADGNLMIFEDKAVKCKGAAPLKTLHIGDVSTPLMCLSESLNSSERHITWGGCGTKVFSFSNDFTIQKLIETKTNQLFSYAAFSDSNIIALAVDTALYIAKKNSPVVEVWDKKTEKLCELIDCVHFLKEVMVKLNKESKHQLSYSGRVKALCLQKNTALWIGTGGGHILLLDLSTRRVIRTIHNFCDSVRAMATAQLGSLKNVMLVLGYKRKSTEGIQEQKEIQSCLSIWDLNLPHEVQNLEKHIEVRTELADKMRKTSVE

With `Nc1ncnc2c1ncn2[C@@H]1O[C@H](COP(=O)(O)OP(=O)(O)O)[C@@H](O)[C@H]1O` [ADP] the “difference in dissociation constants, GTPase vs kinase reaction” value [1] was 30 fold, the “inhibition of GTPase activity” value [1, 4] was “Inhibition of GTPase activity was detected” and the Ki ([1]; 200 µM GTP) was 600 ± 100 µM.

In the case of `Nc1ncnc2c1ncn2[C@@H]1O[C@H](COP(=O)(O)O)[C@@H](O)[C@H]1O` [AMP], the Ki ([2]; read-out: Ki,e, PLK-peptide as phosphoryl acceptor) is reported as 2500 nM, the “difference of Ki,e between PLK-peptide and LRRKtide reactions” value [3] is reported as 5 fold and the Ki ([3]; read-out: Ki,e, LRRKtide as phosphoryl acceptor) is reported as 12 µM.

For `Nc1ncnc2c1ncn2[C@@H]1O[C@H](COP(=O)(O)OP(=O)(O)OP(=O)(O)O)[C@@H](O)[C@H]1O` [ATP], the “KA (KATP)” value ([2]; ATP with PLK-peptide as phosphoryl acceptor, global fit) was 13 ± 2.9 µM, the “inhibition of GTPase activity” value [1, 4] was “Inhibition of GTPase activity was detected” and the “KA (KATP)” value ([3]; ATP with LRRKtide as phosphoryl acceptor, global fit) was 67 ± 6.4 µM.

With `Nc1nc2c(ncn2[C@@H]2O[C@H](COP(=O)(O)OP(=O)(O)O)[C@@H](O)[C@H]2O)c(=O)[nH]1` [GDP] the Ki ([1]; 200 µM GTP) was 97 ± 16 µM and the “effect of nucleotide on kinase activity” value [3] was “no significant activation or inhibition of kinase activity was detected”.

`Nc1nc2c(ncn2[C@@H]2O[C@H](COP(=O)(O)O)[C@@H](O)[C@H]2O)c(=O)[nH]1` [GMP] was tested, and the Ki ([1]; 200 µM GTP) was 2900 ± 300 µM and the “effect of nucleotide on kinase activity” value [3] was “no significant activation or inhibition of kinase activity was detected”.

`Nc1nc2c(ncn2[C@@H]2O[C@H](COP(=O)(O)OP(=O)(O)OP(=O)(O)O)[C@@H](O)[C@H]2O)c(=O)[nH]1` [GTP] was tested, and the “solvent isotope effect ^Dkcat” value ([1]; 1 mM GTP, pH 7.4, D2O molar fraction 0.86, four experiments) was 0.97 ± 0.04, the kcat ([1]; GTP hydrolysis) was 0.23 ± 0.02 s⁻¹ and the Km ([1]; read-out: Km (KGTP), GTP hydrolysis) was 210 ± 29 µM. The “effect of nucleotide on kinase activity” value [3] was “no significant activation or inhibition of kinase activity was detected”.

In the case of `CN[C@@H]1C[C@H]2O[C@@](C)([C@@H]1OC)n1c3ccccc3c3c4c(c5c6ccccc6n2c5c31)C(=O)NC4` [staurosporine], the “inhibition of LRRK2 kinase activity” value ([2]; kinase assay not specified, data not shown) is reported as “inhibits LRRK2 kinase activity” and the “inhibition of GTPase activity” value ([1]; data not shown) is reported as “does not inhibit GTPase activity at all”.
